For data set [1], the target named is T1, Penicillin-binding protein 2X (Streptococcus pneumoniae R6) (UniProt P59676).
T1 sequence (whole entry): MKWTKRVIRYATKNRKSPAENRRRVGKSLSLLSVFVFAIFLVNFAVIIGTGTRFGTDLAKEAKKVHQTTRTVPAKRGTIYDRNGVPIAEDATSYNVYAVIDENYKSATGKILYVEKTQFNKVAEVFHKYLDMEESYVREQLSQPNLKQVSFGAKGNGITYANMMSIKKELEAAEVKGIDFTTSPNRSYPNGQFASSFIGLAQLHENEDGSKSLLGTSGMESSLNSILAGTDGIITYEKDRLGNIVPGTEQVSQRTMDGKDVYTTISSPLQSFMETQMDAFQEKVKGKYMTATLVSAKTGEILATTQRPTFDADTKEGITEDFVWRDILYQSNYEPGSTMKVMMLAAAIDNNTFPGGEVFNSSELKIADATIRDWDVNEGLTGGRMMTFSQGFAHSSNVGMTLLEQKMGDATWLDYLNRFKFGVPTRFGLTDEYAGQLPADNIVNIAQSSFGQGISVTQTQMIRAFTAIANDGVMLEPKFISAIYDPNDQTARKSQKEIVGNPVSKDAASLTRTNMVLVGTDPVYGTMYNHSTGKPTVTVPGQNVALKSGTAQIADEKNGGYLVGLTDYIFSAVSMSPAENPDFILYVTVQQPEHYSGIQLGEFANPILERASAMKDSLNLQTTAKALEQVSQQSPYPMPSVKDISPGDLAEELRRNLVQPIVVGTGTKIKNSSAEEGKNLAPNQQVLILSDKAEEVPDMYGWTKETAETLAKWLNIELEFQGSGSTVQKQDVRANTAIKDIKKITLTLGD
Briefly: Inhibition of penicillin-sensitive Streptococcus pneumoniae R6 PBP2X assessed as residual activity at 500 uM preincubated for 60 mins before addition of substrate mixture of (R)-[2-(benzoylamino)propionylsulfanyl]acetic acid and 5,5'-dithiobis(2-nitrobenzoic acid). The gist of the method: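 S. pneumoniae PBP2xR6 (0.09 μM) was preincubated with compound in 10 mM sodium phosphate pH 7.0 with 0.01 mg/mL BSA, for 60 min at 25 °C. S2d (1 mM final) and DTNB (0.5 mM final) were added, and the initial hydrolysis rate was monitored at 412 nm. Uninhibited activity (six replicates per plate) was set as 100%; assays ran in triplicate.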

The target of data set [2] is D-alanyl-D-alanine carboxypeptidase (Actinomadura sp. R39, UniProt P39045). Put plainly: Inhibition of Actinomadura sp. R39 penicillin-binding protein preincubated for 60 mins before addition of substrate mixture of (R)-[2-(benzoylamino)propionylsulfanyl]acetic acid and 5,5'-dithiobis(2-nitrobenzoic acid). In outline: (§1)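 Purified R39 (3.5 nM) preincubated with compound in 10 mM sodium phosphate pH 7.2, 100 mM NaCl, 100 mM D-alanine, 0.01 mg/mL BSA, 60 min, 25 °C. S2d then added (final 1 mM) with DTNB (final 0.5 mM; 1% v/v DMF). Initial hydrolysis rate read at 412 nm. Spontaneous substrate hydrolysis was measured without enzyme. Triplicates. IC50 from nonlinear regression of RA across a concentration range.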
Sequence of D-alanyl-D-alanine carboxypeptidase (P39045 whole entry): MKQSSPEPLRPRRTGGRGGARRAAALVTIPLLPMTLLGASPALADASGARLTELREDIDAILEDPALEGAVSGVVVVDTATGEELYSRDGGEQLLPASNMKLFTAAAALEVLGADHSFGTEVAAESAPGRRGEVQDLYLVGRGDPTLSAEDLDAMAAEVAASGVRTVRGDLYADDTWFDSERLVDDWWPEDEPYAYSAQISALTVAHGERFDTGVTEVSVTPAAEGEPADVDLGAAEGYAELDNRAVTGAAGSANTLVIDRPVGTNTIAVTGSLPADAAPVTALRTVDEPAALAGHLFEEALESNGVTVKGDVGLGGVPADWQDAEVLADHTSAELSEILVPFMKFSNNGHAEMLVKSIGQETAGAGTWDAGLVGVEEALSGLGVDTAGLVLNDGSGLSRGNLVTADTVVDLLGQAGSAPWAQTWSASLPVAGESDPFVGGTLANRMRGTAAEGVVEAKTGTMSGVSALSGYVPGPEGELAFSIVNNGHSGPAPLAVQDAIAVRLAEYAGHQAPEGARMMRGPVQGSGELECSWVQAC

Data set [3] relates to Streptococcus pneumoniae. Put plainly: Inhibition of Streptococcus pneumoniae PBP1B assessed as residual activity at 1 mM after 60 mins by SDS-PAGE.
Data set [4] can be described thus: Solubility in sodium phosphate buffer saline of pH 7.2 at 1 mM. The class given is physicochemical. To be noted: pH 7.2, 1000 µM.
For data set [5], the target named is T2, Penicillin-binding protein 2x (Streptococcus pneumoniae serotype 4 (strain ATCC BAA-334 / TIGR4)) (UniProt P14677).
T2 sequence (whole entry): T1 sequence (whole entry) with M385T
Briefly: Inhibition of penicillin-resistant Streptococcus pneumoniae 5204 PBP2X assessed as residual activity at 500 uM preincubated for 4 hrs before addition of substrate mixture of (R)-[2-(benzoylamino)propionylsulfanyl]acetic acid and 5,5'-dithiobis(2-nitrobenzoic acid). In outline: (§2)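 PBP2x-5204 (0.6 μM) preincubated with compound in 10 mM sodium phosphate pH 7.0, 70 mM D-alanine, 0.01 mg/mL BSA, 4 h, 25 °C. S2d (final 1 mM) and DTNB (final 0.5 mM) then added. Residual activity taken from initial rate at 412 nm against uninhibited enzyme (six replicates per plate). Triplicates. IC50 by nonlinear regression.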

Data set [6] addresses D-alanyl-D-alanine carboxypeptidase (Actinomadura sp. R39) (UniProt P39045). Put plainly: Inhibition of Actinomadura sp. R39 penicillin-binding protein at 0.5 mM preincubated for 60 mins before addition of substrate mixture of (R)-[2-(benzoylamino)propionylsulfanyl]acetic acid and 5,5'-dithiobis(2-nitrobenzoic acid). The gist of the method: (§3)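 Purified Actinomadura R39 D,D-peptidase (3.5 nM) was preincubated with compound for 60 min at 25 °C. S2d (1 mM final) and DTNB (0.5 mM final) were then added, with 1% v/v DMF. Initial rate was read at 412 nm, corrected for enzyme-free hydrolysis, in triplicate.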

In data set [7] the target is T2, Penicillin-binding protein 2x (Streptococcus pneumoniae serotype 4 (strain ATCC BAA-334 / TIGR4)). Briefly: Inhibition of penicillin-resistant Streptococcus pneumoniae 5204 PBP2X assessed as residual activity at 100 uM preincubated for 4 hrs before addition of substrate mixture of (R)-[2-(benzoylamino)propionylsulfanyl]acetic acid and 5,5'-dithiobis(2-nitrobenzoic acid). The gist of the method:
as §2

Data set [8] has as its target D-alanyl-D-alanine carboxypeptidase (Actinomadura sp. R39) (UniProt P39045). Briefly: Inhibition of Actinomadura sp. R39 penicillin-binding protein assessed as residual activity at 100 uM preincubated for 60 mins before addition of substrate mixture of (R)-[2-(benzoylamino)propionylsulfanyl]acetic acid and 5,5'-dithiobis(2-nitrobenzoic acid). In outline: as §1
The nature of data set [9]: Solubility in sodium phosphate buffer saline of pH 7.2. The class given is physicochemical.
Data set [10] deals with T1, Penicillin-binding protein 2X (Streptococcus pneumoniae R6). Put plainly: Inhibition of penicillin-sensitive Streptococcus pneumoniae R6 PBP2X assessed as residual activity at 100 uM preincubated for 60 mins before addition of substrate mixture of (R)-[2-(benzoylamino)propionylsulfanyl]acetic acid and 5,5'-dithiobis(2-nitrobenzoic acid). In outline: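 PBP2x-R6 (0.09 μM) preincubated with compound in 10 mM sodium phosphate pH 7.0, 0.01 mg/mL BSA, 60 min, 25 °C. S2d (final 1 mM) and DTNB (final 0.5 mM) then added. Residual activity from initial rate at 412 nm, relative to enzyme-only wells. Triplicates. Repeated with 0.01% Triton X-100 when RA <80%.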

Data set [11] addresses Penicillin-binding protein 2x (Streptococcus pneumoniae serotype 4 (strain ATCC BAA-334 / TIGR4), UniProt P14677). Briefly: Inhibition of penicillin-resistant Streptococcus pneumoniae 5204 PBP2X preincubated for 4 hrs before addition of substrate mixture of (R)-[2-(benzoylamino)propionylsulfanyl]acetic acid and 5,5'-dithiobis(2-nitrobenzoic acid). In outline: as §2
Data set [12] deals with D-alanyl-D-alanine carboxypeptidase (Actinomadura sp. R39) (UniProt P39045). Briefly: Inhibition of Actinomadura sp. R39 penicillin-binding protein assessed as residual activity at 500 uM preincubated for 60 mins before addition of substrate mixture of (R)-[2-(benzoylamino)propionylsulfanyl]acetic acid and 5,5'-dithiobis(2-nitrobenzoic acid). In outline:
as §3

Substitutions are numbered along the chain they refer to. A value given as a limit tells only on which side of the number the result lay.

Sequence of D-alanyl-D-alanine carboxypeptidase (Actinomadura sp. R39) (P39045 whole entry): as above
Sequence of Penicillin-binding protein 2x (P14677 whole entry, looked up): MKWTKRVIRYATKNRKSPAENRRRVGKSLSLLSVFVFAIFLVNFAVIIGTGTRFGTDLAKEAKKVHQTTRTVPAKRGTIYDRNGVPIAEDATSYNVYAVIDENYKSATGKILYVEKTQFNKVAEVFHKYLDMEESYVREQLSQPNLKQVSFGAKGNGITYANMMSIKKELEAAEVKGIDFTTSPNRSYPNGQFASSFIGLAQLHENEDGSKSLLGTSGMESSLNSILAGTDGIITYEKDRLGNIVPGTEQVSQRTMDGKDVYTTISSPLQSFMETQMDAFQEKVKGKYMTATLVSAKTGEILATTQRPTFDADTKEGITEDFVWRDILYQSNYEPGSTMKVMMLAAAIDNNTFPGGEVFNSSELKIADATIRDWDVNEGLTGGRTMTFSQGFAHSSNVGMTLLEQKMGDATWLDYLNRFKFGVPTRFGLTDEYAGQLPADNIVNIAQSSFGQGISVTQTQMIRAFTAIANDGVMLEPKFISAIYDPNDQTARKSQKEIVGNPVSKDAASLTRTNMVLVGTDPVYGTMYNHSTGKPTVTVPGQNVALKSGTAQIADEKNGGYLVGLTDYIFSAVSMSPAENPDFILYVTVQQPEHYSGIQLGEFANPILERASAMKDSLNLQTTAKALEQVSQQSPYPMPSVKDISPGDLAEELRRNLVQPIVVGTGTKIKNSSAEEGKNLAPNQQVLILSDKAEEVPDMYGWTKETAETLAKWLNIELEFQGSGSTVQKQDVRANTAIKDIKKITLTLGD

With `CN(C)c1cccc2c(S(=O)(=O)Nc3cccc(B(O)O)c3)cccc12`, in [1], the Activity worked out at 91%.
As to `O=C(O)c1cc(NC(=O)c2cccs2)cc(B(O)O)c1`, in [2], the IC50 amounted to 32 µM. Also, the Activity in data set [3] is 70%.
As for `O=C(O)c1cccc(B(O)O)c1`, in data set [2], the half-maximal inhibitory concentration (IC50) stood at 400 µM.
Take `OB(O)c1ccccc1` [PHENYLBORONIC ACID]: the solubility result in [4] is “Insoluble”. Moreover, the values for the Activity in data set [5] and in [1] were 78% and 114%, respectively. In addition, the inhibition in data set [6] worked out at 50%.
For the molecule `O=C(Cc1cccs1)Nc1cc(B(O)O)cc(C(=O)O)c1`, in data set [2], the IC50 is 78 µM. Besides, in [3], the Activity is 53%.
On the same counts, the results for `O=C(COc1ccccc1)Nc1cc(B(O)O)cc(C(=O)O)c1` are 28 µM and 83%.
On the same counts, the results for `COc1ccccc1C(=O)Nc1cc(B(O)O)cc(C(=O)O)c1` are 23 µM and 82%.
Regarding `OB(O)c1ccc(-c2ccccc2)cc1` [BIPHENYLBORONIC ACID], the Activity in [7] amounted to 120%; in [8], 104%; in data set [10], 90%. Besides, the solubility result in [9] is on record as “Insoluble”.
Regarding `OB(O)c1ccc(-c2ccc(B(O)O)cc2)cc1`, the Activity turned out to be 95% in data set [7] and 104% in data set [10]. Further, the solubility result in [9] is listed as “Insoluble”.
With `O=C(O)c1ccc(B(O)O)s1`, the half-inhibitory concentration (IC50) in data set [11] was > 1000 µM.
For `O=C(Cc1ccccc1)Nc1cc(B(O)O)cc(C(=O)O)c1`, the IC50 in data set [2] was determined as 88 µM.
With `CC1(C)OB(c2cccc(C(=O)O)c2)OC1(C)C`, in data set [4], the solubility result is on record as “Insoluble”. For the same molecule, the figures for the Activity in [5], in [1] and in data set [12] were 98%, 93% and 38%, respectively. Further, in [6], the inhibition is > 50%.
As to `OB(O)c1ccc(Oc2ccccc2)cc1`, in data set [7], the Activity amounted to 108%.
For the molecule `O=C(O)c1cc(NC(=O)c2ccccc2)cc(B(O)O)c1`, the IC50 in data set [2] came out at 34 µM. Moreover, the Activity in data set [3] was 85%.
